Laboratory results reported in ChEMBL document CHEMBL4513216, “Probing the Open Global Health Chemical Diversity Library for Multistage-Active Starting Points for Next-Generation Antimalarials” (ACS Infect Dis, 2020).

Assay: Toxicity liver stage against HepG2, at 10uM
Type: cell-based
Set-up: test concentration 10 uM, cell line HepG2-A16-CD81EGFP
Conditions: human, HepG2-A16-CD81EGFP cells; read-out: INHIBITION
Summary of the method: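 Uninfected HepG2-A16-CD81EGFP cells, 3 × 10^3 per well, 1536-well, plated on prespotted compound at 10 μM final, parasite-free screening media added to match infected plates; puromycin 10 μM positive, DMSO 0.5% negative; run in parallel with 48 h PbLuc assay at 37 °C, 5% CO2; viability by CellTiter-Glo luminescence, normalized to controls.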

| SMILES | cytotoxicity at 10 µM [%] |
| --- | --- |
| Cc1ccc2[nH]c(CO[C@H]3CN(C(=O)C4CC4)C[C@H]3F)nc2c1 | -11.6 |
| FC(F)(F)Oc1cccc(CNC[C@H]2Cn3ccnc3CO2)c1 | 2.21 |
| Cn1c(C(=O)NCC2(N)CCCC2)cc2ccccc21 | 7.8 |
| O=C1Nc2ccccc2/C1=C1\CCCN1 | 5.02 |
| CC(C)Cc1nc(OCC(=O)O)c(C#N)c2c1CCCC2 | -6.14 |
| O=C(Nc1ccc2c(c1)OCO2)N1CCN(CCn2cccn2)CC1 | 0.741 |
| CC(C)NC(=O)NCCn1cnc(C2CCCC2)cc1=O | -0.373 |
| CCOCC(=O)N1CCC(CSCc2ccco2)CC1 | -7.36 |
| Cn1nc(CN2CCCC2)c2c1CN(C(=O)c1cnccn1)CC2 | -147 |
| CC(=O)NCC(=O)N1CCC2(CC1)NC(=O)CC2c1cnn(C)c1 (stereo not given) | -0.113 |
| O=C1CC(C2CCCCC2)c2c(n(C3CCCC3)[nH]c2=O)N1 (stereo not given) | -5.01 |
| CCCC(=O)Nc1sc(C(=O)OCC)c(C)c1C#N | 8.29 |
| O=C(C1CCOCC1)N1CCO[C@H]2[C@@H](OCc3ccncc3)CC[C@@H]21 | 5.54 |
| Cc1cc(C(F)(F)F)nn1CCCNC(=O)C1CCCC1 | -4.93 |
| Cc1cc2c(cc1NC(N)=O)OCO2 | 3.13 |
| COc1cccc(CNCc2cccc(Cl)c2)c1O | 1.29 |
| O=C(NC1CC1)c1ccn(COc2c(Cl)cccc2Cl)n1 | 7.36 |
| COc1cccc(F)c1CN1CCC(c2nc(C)cc(C)n2)C1 (stereo not given) | 6.83 |
| OCCN1CCCC(c2cccc(-c3ccccc3F)n2)C1 (stereo not given) | 5.68 |
| CC(=O)Nc1cccc([C@H]2C[C@@H](NC(C)=O)CCO2)c1 | -0.825 |
| COc1ccc(OC)c([C@@H]2N[C@H](c3nccs3)Cc3ccsc32)c1 | 12.6 |
| CN1C[C@@H](C(=O)N2CCCOCC2)[C@@]2(CCc3ccccc3C(=O)N2)C1 | 8.64 |

| SMILES | cytotoxicity at 10 µM [%] |
| --- | --- |
| NC(=O)C1CN(Cc2c[nH]cn2)CCN(C2CCOCC2)C1 (stereo not given) | 3.83 |
| CC(C)(C)CC(=O)NCC1CCCS1 (stereo not given) | 11.2 |
| Cc1cnc(CCNC(=O)NCCc2ccc(O)cc2)s1 | -0.276 |
| Cc1cnn(C2CCCN(C(=O)c3cc(-c4cccs4)n[nH]3)C2)c1 (stereo not given) | -7.83 |
| COc1cc(C)sc1C(=O)NCCNc1ccccc1 | -7.64 |
| Cn1cc(C2CCCN2C(=O)COC2CCCCC2)cn1 (stereo not given) | -8.79 |
| CC(C#N)CSc1ccccc1NCC(=O)NC(C1CC1)C1CC1 (stereo not given) | 14.5 |
| COC(=O)CCNC(=O)c1cccc(C(=O)N(C)c2ccccc2)c1 | -2.69 |
| CC(C)c1nnc2n1CC(CNCc1nc3ccccc3s1)CC2 (stereo not given) | 13 |
| CC(C)C(NC(=O)NCC1CC1)c1nnc2n1CCC2 (stereo not given) | -7.44 |
| CN(Cc1ccc2c(c1)OCCO2)Cn1nc(C(C)(C)C)ccc1=O | -12.4 |
| COc1ccc(NC(=O)C(C)(C)C)cc1OCc1cccnc1 | -41.1 |
| CC1CCN(S(=O)(=O)N2Cc3ccccc3C[C@H]2C(N)=O)CC1 | -6.64 |
| COC(=O)CCCN(C)C(=O)c1cc(F)cc2[nH]cnc12 | -2.23 |
| CCc1nn(C)c2[nH]nc(NC(=O)c3cccnc3OC)c12 | -8.98 |
| CCN(CC)S(=O)(=O)N1CCCC1C(=O)N1CCSCC1 (stereo not given) | -4.71 |
| O=C(CC1CCCO1)NCCCC(=O)Nc1ccc(Cl)cc1 (stereo not given) | 2.91 |
| CSc1ccc(OC(C)C(=O)Nc2cc(C)n[nH]2)cc1 (stereo not given) | 8.64 |
| O=C1CC2(CCCCC2)CC(=O)N1CC(O)COCc1ccc(Cl)cc1 (stereo not given) | -1.04 |
| Cc1occc1C(=O)N1C[C@@H]2CCCO[C@@H]2[C@H](NS(C)(=O)=O)C1 | -95.3 |
| Cn1cc(CN2CCc3onc(C(=O)Nc4cccnc4)c3C2)cn1 | 4.22 |
| O=C(C1CC=CC1)N1CC[C@@H](O)[C@H]1Cc1cccnc1 | -99.4 |

| SMILES | cytotoxicity at 10 µM [%] |
| --- | --- |
| O=C(c1ccoc1)N1CC[C@@H]2[C@H]1CCC(=O)N2c1ccccc1 | -0.362 |
| Cn1cc(CN2CCCC(CCc3ccccc3C(F)(F)F)C2)cn1 (stereo not given) | -4.24 |
| COc1cccc(C(=O)C2CCCN(c3nccc(N)n3)C2)c1 (stereo not given) | -1.82 |
| COc1cc(N(C)Cc2noc(CC(C)C)n2)ncn1 | -0.71 |
| CCc1nnc(CN(CC)C(=O)C2CC(=O)N(C3CCCC3)C2)o1 (stereo not given) | -2.57 |
| COCCCN1CCCC(c2nccn2CC2CCC2)C1 (stereo not given) | -3.94 |
| Cc1nccn1-c1ccc(N2CCC(N[C@H](C)C(C)C)CC2)cc1 | -6.39 |
| COCC1CCCN(C(=O)c2ccc(N(C)Cc3cnn(C)c3)nc2)C1 (stereo not given) | -3.97 |
| CN(CCc1ccccc1)Cc1nc(Cc2cccc(F)c2)no1 | 0.276 |
| CCc1nccn1CCCn1ccnc1-c1[nH]cnc1C | 10 |
| CCOc1ccc2[nH]c(=O)c(CN3CCC(n4cnnc4)CC3)cc2c1 | -0.966 |
| CC(=O)NCC(=O)N1CCc2[nH]c(-c3ccccc3)nc2C1 | -0.591 |
| Cc1c(C(C)NCc2cnn(C)c2)cnn1-c1ccccc1 (stereo not given) | -5.78 |
| Cc1nc(CNC2CC(=O)N(CCc3cccc(Cl)c3)C2)c[nH]1 (stereo not given) | -133 |
| CNC(=O)C1CCCN1c1nc(C)c2ccccc2n1 (stereo not given) | 10.4 |
| COCCN1CCN(Cc2cccnc2)[C@H]2CS(=O)(=O)C[C@H]21 | 6.03 |
| CS(=O)(=O)c1ccc(CC(=O)N2CCN3CCNC(=O)C3C2)cc1 (stereo not given) | -3.34 |
| Cc1ccccc1N1CCN(C(=O)c2cnc(C3CC3)nc2)C(C)C1 (stereo not given) | 2.09 |
| Cn1cc(CN2CCCC(CCc3ccc(F)cc3F)C2)cn1 (stereo not given) | -10.4 |
| O=C(O)[C@]12CCCN(Cc3ccccn3)[C@@H]1CCN(c1cnccn1)C2 | 2.12 |
| CS(=O)(=O)NCCC1CCCN(Cc2ccccc2F)C1 (stereo not given) | -1.25 |
| COc1ccc(C(C(=O)O)N2CCN(C3CCCC3)CC2)cc1C (stereo not given) | -8.77 |

| SMILES | cytotoxicity at 10 µM [%] |
| --- | --- |
| COCCn1ccnc1C1CCCN(c2cc(OC)nc(N)n2)C1 (stereo not given) | 11.2 |
| COc1ccc(NC(=O)CCC2CCCN(S(=O)(=O)C3CC3)C2)cc1Cl (stereo not given) | 11.3 |
| CC(C)Cc1cc(C(=O)N2CC(OCc3ccccc3F)C2)n(C)n1 | 8.92 |
| Fc1ccccc1C(CNc1ccncn1)N1CCCC1 (stereo not given) | 2.84 |
| CCc1nc(N)nc(NCc2cnn3cccnc23)c1C | 52.5 |
| Cc1csc2c(N3CCC(NCCCc4ccncc4)CC3)ncnc12 | -1.54 |
| Clc1ccccc1C1(c2ccnc(CC3CC3)n2)CCNCC1 | -10.3 |
| CN(C)Cc1ccc(C2CCCCN2C(=O)c2cccc(CO)n2)cc1 (stereo not given) | -16.9 |
| O=C(O)C1(Cc2ccccc2Cl)CCN(c2ncccc2F)CC1 | -12.3 |
| CC(C)(C)c1cc(CN2CC[C@@H](NC(=O)c3cccnc3)[C@H](O)C2)n[nH]1 | -13.2 |
| Cc1noc(CNc2ccc(C(=O)N3CCCC(C)C3)cc2C)n1 (stereo not given) | -4.07 |
| COc1c(CNC2CCCN(c3ncccn3)C2)c(C(C)C)nn1C (stereo not given) | -9.94 |
| CN(CC(=O)Nc1cccnc1)C1CCCN(c2cccnn2)C1 (stereo not given) | -2.42 |
| CCCN1CCC(CNC(=O)C2(c3ccccc3)CCC2)C1 (stereo not given) | -6.29 |
| CN1CCOC(CN(C(=O)CCc2ccco2)c2nccs2)C1 (stereo not given) | -16.1 |
| Cc1nnc2n1CCN(CCS(=O)(=O)c1ccc(Cl)cc1)C2 | -4.53 |
| CCc1nc(CN2CCCN(C(=O)CC(C)OC)CC2)cs1 (stereo not given) | -24.7 |
| CC1CCN(S(=O)(=O)NCc2ccccc2Cn2cccn2)CC1 | 7.4 |
| Cc1nc(CN2CCN(C(=O)CCc3ccco3)CC2)cs1 | -4.39 |
| O=C(CCOc1ccc(Br)cc1)N1CCN(c2cnccn2)CC1 | 0.207 |
| COc1ccc(F)cc1CN1CCCC1Cn1nc(C)nc1C (stereo not given) | -2.41 |
| CCc1nc(C2CCCN(C(=O)c3ccc(O)nc3)C2)no1 (stereo not given) | -11.7 |

| SMILES | cytotoxicity at 10 µM [%] |
| --- | --- |
| COc1ccc(CC(=O)N2CCCC2Cn2cc(C)cn2)c(OC)c1 (stereo not given) | -18 |
| Cc1nc(CN2CCCN(C(=O)COCC3CC3)CC2)cs1 | -11 |
| Cc1cnc(C(=O)N2CCCC(n3ccnc3C)C2)cn1 (stereo not given) | -10.8 |
| O=C(NCCOc1ccc(Cl)cc1)N1CCS(=O)(=O)CC1 | 0.89 |
| O=C(NCCCN1CCc2ccccc2C1)c1cccnc1O | -3.49 |
| O=C(Cc1csc(-c2ccco2)n1)N1CCN(c2cnccn2)CC1 | 0.0241 |
| CC(=O)N(Cc1noc(C)n1)C1CCN(Cc2ccccc2C#N)C1 (stereo not given) | -1.76 |
| CC(Cn1cccn1)NC(=O)CCc1ccc(S(N)(=O)=O)cc1 (stereo not given) | -2.02 |
| CC(C)c1nc2n(n1)CC(NCc1nc(-c3cccnc3)no1)CC2 (stereo not given) | 4.04 |
| CCc1cc2cc(OC)c(OC)cc2nc1SCCN1CCCCC1 | -4.82 |
| COc1ccccc1CN(CCCn1ccnc1)CC1CCOC1 (stereo not given) | 11 |
| O=C(Nc1cnccn1)[C@@H]1CC[C@@H]2[C@@H](CCN2Cc2nccs2)O1 | -136 |
| CCN1C[C@H]2C3(CCN(C(=O)NC(C)C)CC3)CC[C@@]2(C(=O)NC)C1 | -106 |
| CC[C@H]1N(C)CCC[C@]12CCC(=O)N2Cc1ccncc1 | 7.99 |
| Cc1cccc(CN2C[C@@H]3CN(C(=O)c4cnccn4)C[C@@H]3C2=O)n1 | 3.14 |
| CS(=O)(=O)NC[C@H]1OC[C@@H]2CCN(CCc3ccccc3)C[C@@H]21 | -4.67 |
| COc1cccc(CN2C[C@@H]3COC[C@]3(CNC(=O)C3CC3)C2)c1 | -99 |
| COc1cccc(CN2CCC3(CCN(C(=O)[C@H]4CCCO4)CC3)C2)c1 | 6.57 |
| CCC(=O)N1CCN(CCn2cccn2)c2ncccc2C1 | -106 |
| CN(Cc1ccco1)C1CCC12CCN(C(=O)C1CCOCC1)CC2 (stereo not given) | -2.92 |
| CN(C)C(=O)NCc1cc2n(n1)CCN(CC1[C@H]3CNC[C@@H]13)C2 (stereo not given in full) | -27.7 |
| O=C(NCC1CC1)[C@H]1C[C@H]2CN(S(=O)(=O)Cc3ccccc3)C[C@@H]1O2 | 7.56 |
